Experimental data as given in ChEMBL document CHEMBL1131483, “Discovery of novel pyridinopolyamines with potent antimicrobial activity: deconvolution of mixtures synthesized by solution-phase combinatorial chemistry” (1998).
≈ marks a conversion by molar mass, not a printed value.

What was measured:
Assay type in all cases: functional
[1] = test system: Candida albicans; test: Minimum inhibitory concentration of Candida albicans growth.
Summary of the method: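 Candida albicans ATCC 10231 in YM broth at 22 °C. Overnight culture added to sample in 4% DMSO in water, about 1 × 10^5 cells/well, 150 μL, duplicate. Growth scored visually at 48 h. MIC is reported as a concentration range: full inhibition at the upper value, viable cells at the lower. Amphotericin B was the positive control.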

[2] = test system: Escherichia coli; test: (§1) Minimum inhibitory concentration of Escherichia coli growth.
[3] = test system: Escherichia coli; test: as §1; remark: listed apart in the source
[4] = test system: Enterococcus faecalis; test: Minimum inhibitory concentration of Enterococcus faecalis growth.
Summary of the method: (§2)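 Broth-microdilution at 37 °C. Strains and media: E. faecalis ATCC 29212 in Todd-Hewitt, K. pneumoniae ATCC 13883 and P. vulgaris ATCC 8427 in nutrient broth, S. aureus ATCC 25923 in trypticase soy broth. About 1 × 10^7 cells/well, sample in 4% DMSO in water, duplicate. A595 read at 24 h versus a no-compound well. MIC is reported as a range. Ampicillin and tetracycline were controls.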

[5] = test system: Klebsiella pneumoniae; test: Minimum inhibitory concentration of Klebsiella pneumoniae growth.; summary of the method: as §2
[6] = test system: Proteus vulgaris; test: Minimum inhibitory concentration of Proteus vulgaris growth.; summary of the method: as §2
[7] = test system: Pseudomonas aeruginosa; test: Minimum inhibitory concentration of Pseudomonas aeruginosa growth.
Summary of the method: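 Pseudomonas aeruginosa ATCC 27853 in nutrient broth at 37 °C. About 1 × 10^7 cells/well, sample in 4% DMSO in water, 150 μL, duplicate. Growth relative to an untreated well was read at A595 after 24 h. MIC is given as a range, complete inhibition at the higher concentration. Ciprofloxacin was the positive control.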

[8] = test system: Streptococcus pyogenes; test: Minimum inhibitory concentration of Streptococcus pyogenes (wt) growth.
Summary of the method: (§3)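 Streptococcus pyogenes in Todd-Hewitt broth at 37 °C. The tier II strain is ATCC 49399. Overnight culture at about 1 × 10^7 cells/well, sample in 4% DMSO in water, duplicate. Percent growth versus a no-compound well by A595 at 24 h. MIC is a concentration range: full inhibition at the upper value, growth at the lower. Ampicillin and tetracycline were controls.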

[9] = test system: Streptococcus pyogenes; test: Minimum inhibitory concentration of Streptococcus pyogenes growth.; summary of the method: as §3
[10] = test system: Staphylococcus aureus; test: Minimum inhibitory concentration of Staphylococcus aureus growth.; summary of the method: as §2
[11] = Escherichia coli, read-out: MIC
[12] = Streptococcus pyogenes, read-out: MIC

| Compound | MIC ([1]; Candida albicans) | MIC [2] | MIC [3, 11] | MIC [4] | MIC [5] | MIC [6] | MIC [7] | MIC [8] | MIC [9, 12] | MIC [10] | MIC [1] | MIC [3] | MIC [9] |
| --- | --- | --- | --- | --- | --- | --- | --- | --- | --- | --- | --- | --- | --- |
| OCCCNCCN(Cc1ccccc1)Cc1cccc(CN(Cc2ccccc2)Cc2ccccc2)n1 | 50 µM (≈ 25.4 µg/mL) | 12 µM (≈ 6.1 µg/mL) | 10 µM (≈ 5.09 µg/mL) | 12 µM (≈ 6.1 µg/mL) | 50 µM (≈ 25.4 µg/mL) | 50 µM (≈ 25.4 µg/mL) | 50 µM (≈ 25.4 µg/mL) | 6 µM (≈ 3.05 µg/mL) | 5 µM (≈ 2.54 µg/mL) | 25 µM (≈ 12.7 µg/mL) | – | – | – |
| OCCCNCCN(Cc1cccc(F)c1)Cc1cccc(CN(Cc2cccc(F)c2)Cc2cccc(F)c2)n1 | 50 µM (≈ 28.1 µg/mL) | 12 µM (≈ 6.75 µg/mL) | 5 µM (≈ 2.81 µg/mL) | 25 µM (≈ 14.1 µg/mL) | – | – | – | 6 µM (≈ 3.38 µg/mL) | 5 µM (≈ 2.81 µg/mL) | 12 µM (≈ 6.75 µg/mL) | – | – | – |
| COC(=O)c1cccc(CN(CCNCCCO)Cc2cccc(CN(Cc3cccc(C(=O)OC)c3)Cc3cccc(C(=O)OC)c3)n2)c1 | 50 µM (≈ 34.1 µg/mL) | 25 µM (≈ 17.1 µg/mL) | 20 µM (≈ 13.7 µg/mL) | > 100 µM | – | – | – | 12 µM (≈ 8.19 µg/mL) | 10 µM (≈ 6.83 µg/mL) | 25 µM (≈ 17.1 µg/mL) | – | – | – |
| COC(=O)c1cccc(CN(Cc2cccc(C(F)(F)F)c2)Cc2cccc(CN(CCNCCCO)Cc3cccc(C(F)(F)F)c3)n2)c1 | > 100 µM | > 100 µM | 6 µM (≈ 4.22 µg/mL) | 6 µM (≈ 4.22 µg/mL) | > 100 µM | > 100 µM | > 100 µM | 6 µM (≈ 4.22 µg/mL) | 3 µM (≈ 2.11 µg/mL) | 12 µM (≈ 8.43 µg/mL) | – | – | – |
| O=[N+]([O-])c1cccc(CN(Cc2cccc(C(F)(F)F)c2)Cc2cccc(CN(CCNCCCO)Cc3cccc(C(F)(F)F)c3)n2)c1 | > 100 µM | > 100 µM | 6 µM (≈ 4.14 µg/mL) | 6 µM (≈ 4.14 µg/mL) | > 100 µM | > 100 µM | > 100 µM | 6 µM (≈ 4.14 µg/mL) | 3 µM (≈ 2.07 µg/mL) | 6 µM (≈ 4.14 µg/mL) | > 100 µM | 5 µM (≈ 3.45 µg/mL) | 5 µM (≈ 3.45 µg/mL) |
| OCCCN(CCN(Cc1ccccc1)Cc1cccc(CN(Cc2ccccc2)Cc2ccccc2)n1)Cc1ccccc1 | 5 µM (≈ 2.99 µg/mL) | – | 25 µM (≈ 15 µg/mL) | – | – | – | – | – | 25 µM (≈ 15 µg/mL) | – | – | – | – |
| Cc1cccc(CN(CCNCCCO)Cc2cccc(CN(Cc3cccc([N+](=O)[O-])c3)Cc3cccc(C(F)(F)F)c3)n2)c1 | 50 µM (≈ 31.8 µg/mL) | > 100 µM | 25 µM (≈ 15.9 µg/mL) | 6 µM (≈ 3.81 µg/mL) | > 100 µM | > 100 µM | > 100 µM | 6 µM (≈ 3.81 µg/mL) | 5 µM (≈ 3.18 µg/mL) | 6 µM (≈ 3.81 µg/mL) | – | – | – |
| Cc1cccc(CN(CCNCCCO)Cc2cccc(CN(Cc3cccc(F)c3)Cc3cccc(C(F)(F)F)c3)n2)c1 | < 12.5 µM | > 100 µM | 5 µM (≈ 3.04 µg/mL) | 6 µM (≈ 3.65 µg/mL) | 25 µM (≈ 15.2 µg/mL) | > 100 µM | > 100 µM | 6 µM (≈ 3.65 µg/mL) | 5 µM (≈ 3.04 µg/mL) | 6 µM (≈ 3.65 µg/mL) | – | – | – |
| Cc1cccc(CN(CCNCCCO)Cc2cccc(CN(Cc3cccc(C)c3)Cc3cccc(C(F)(F)F)c3)n2)c1 | < 12.5 µM | > 100 µM | 25 µM (≈ 15.1 µg/mL) | 6 µM (≈ 3.63 µg/mL) | 12 µM (≈ 7.26 µg/mL) | > 100 µM | > 100 µM | 6 µM (≈ 3.63 µg/mL) | 5 µM (≈ 3.02 µg/mL) | 6 µM (≈ 3.63 µg/mL) | – | – | – |
| O=[N+]([O-])c1cccc(CN(CCNCCCO)Cc2cccc(CN(Cc3cccc([N+](=O)[O-])c3)Cc3cccc([N+](=O)[O-])c3)n2)c1 | > 100 µM | > 100 µM | 10 µM (≈ 6.44 µg/mL) | > 100 µM | > 100 µM | > 100 µM | > 100 µM | 12 µM (≈ 7.72 µg/mL) | 5 µM (≈ 3.22 µg/mL) | 12 µM (≈ 7.72 µg/mL) | – | – | – |
| COC(=O)c1cccc(CN(Cc2cccc(C(F)(F)F)c2)Cc2cccc(CN(CCNCCCO)Cc3cccc(C)c3)n2)c1 | < 12.5 µM | > 100 µM | 25 µM (≈ 16.2 µg/mL) | 6 µM (≈ 3.89 µg/mL) | > 100 µM | > 100 µM | > 100 µM | 6 µM (≈ 3.89 µg/mL) | 5 µM (≈ 3.24 µg/mL) | 12 µM (≈ 7.79 µg/mL) | – | – | – |
| Cc1cccc(CN(CCNCCCO)Cc2cccc(CN(Cc3cccc(C)c3)Cc3cccc(C)c3)n2)c1 | 12 µM (≈ 6.61 µg/mL) | 6 µM (≈ 3.3 µg/mL) | 5 µM (≈ 2.75 µg/mL) | 6 µM (≈ 3.3 µg/mL) | > 100 µM | > 100 µM | > 100 µM | 6 µM (≈ 3.3 µg/mL) | 5 µM (≈ 2.75 µg/mL) | 6 µM (≈ 3.3 µg/mL) | – | – | – |
| Cc1cccc(CN(CCNCCCO)Cc2cccc(CN(Cc3cccc(C(F)(F)F)c3)Cc3cccc(C(F)(F)F)c3)n2)c1 | > 100 µM | > 100 µM | 25 µM (≈ 16.5 µg/mL) | 6 µM (≈ 3.95 µg/mL) | > 100 µM | > 100 µM | > 100 µM | 6 µM (≈ 3.95 µg/mL) | 5 µM (≈ 3.29 µg/mL) | 12 µM (≈ 7.9 µg/mL) | – | – | – |
| NCc1cccc(CNCCNCCCO)n1 | > 100 µM | – | > 100 µM | – | – | – | – | – | > 100 µM | – | – | – | – |
| OCCCNCCN(Cc1cccc(C(F)(F)F)c1)Cc1cccc(CN(Cc2cccc(F)c2)Cc2cccc(C(F)(F)F)c2)n1 | > 100 µM | > 100 µM | 6 µM (≈ 3.98 µg/mL) | 6 µM (≈ 3.98 µg/mL) | > 100 µM | > 100 µM | > 100 µM | 6 µM (≈ 3.98 µg/mL) | 6 µM (≈ 3.98 µg/mL) | 12 µM (≈ 7.95 µg/mL) | – | – | – |
| OCCCNCCN(Cc1cccc(C(F)(F)F)c1)Cc1cccc(CN(Cc2ccccc2)Cc2cccc(C(F)(F)F)c2)n1 | > 100 µM | > 100 µM | 3 µM (≈ 1.93 µg/mL) | 12 µM (≈ 7.74 µg/mL) | 50 µM (≈ 32.2 µg/mL) | > 100 µM | > 100 µM | 12 µM (≈ 7.74 µg/mL) | 3 µM (≈ 1.93 µg/mL) | 25 µM (≈ 16.1 µg/mL) | – | – | – |
| Cc1cccc(CN(Cc2cccc(C(F)(F)F)c2)Cc2cccc(CN(CCNCCCO)Cc3cccc(C(F)(F)F)c3)n2)c1 | > 100 µM | > 100 µM | 3 µM (≈ 1.98 µg/mL) | 6 µM (≈ 3.95 µg/mL) | 100 µM (≈ 65.9 µg/mL) | > 100 µM | > 100 µM | 6 µM (≈ 3.95 µg/mL) | 3 µM (≈ 1.98 µg/mL) | 12 µM (≈ 7.9 µg/mL) | – | – | – |
| OCCCNCCN(Cc1cccc(C(F)(F)F)c1)Cc1cccc(CN(Cc2cccc(C(F)(F)F)c2)Cc2cccc(C(F)(F)F)c2)n1 | > 100 µM | > 100 µM | 5 µM (≈ 3.56 µg/mL) | > 100 µM | > 100 µM | > 100 µM | > 100 µM | 12 µM (≈ 8.55 µg/mL) | 5 µM (≈ 3.56 µg/mL) | 6 µM (≈ 4.28 µg/mL) | – | – | – |
| Cc1cccc(CN(CCNCCCO)Cc2cccc(CN(Cc3ccccc3)Cc3cccc(C(F)(F)F)c3)n2)c1 | < 12.5 µM | 25 µM (≈ 14.8 µg/mL) | 5 µM (≈ 2.95 µg/mL) | 6 µM (≈ 3.54 µg/mL) | 12 µM (≈ 7.09 µg/mL) | > 100 µM | > 100 µM | 6 µM (≈ 3.54 µg/mL) | 5 µM (≈ 2.95 µg/mL) | 6 µM (≈ 3.54 µg/mL) | – | – | – |
